The values that follow come from ChEMBL document CHEMBL5030567, “Macrocyclic Inhibitors of HGF-Activating Serine Proteases Overcome Resistance to Receptor Tyrosine Kinase Inhibitors and Block Lung Cancer Progression” (J Med Chem, 2021).

For one data set, the system named is NCI-H596. The data set can be described thus: Antitumor activity against human NCI-H596 cells xenografted in hHGF knock in NSG mouse assessed as tumor growth inhibition at 20 mg/kg, ip administered daily for 14 to 16 days. Format: functional, organism-based. Conditions: time 14-16 day.
Data set [1] can be described thus: Toxicity in NSG mouse assessed as body weight loss at 10 to 50 mg/kg, ip administered for 7 days. Format: organism-based. The settings on record: in vivo, dose 10-50 mg/kg, time 7 day.
Data set [2] can be described thus: Acute toxicity in NSG mouse at 10 to 50 mg/kg, ip administered for 7 days. Format: organism-based. Conditions: in vivo, dose 10-50 mg/kg, time 7 day.
Data set [3] is described as follows: Toxicity in hHGF knock in NSG mouse xenografted with human NCI-H596 cells at 20 mg/kg, ip administered daily for 14 to 16 days. Format: organism-based. Conditions: in vivo, time 14-16 day.
The nature of data set [4]: Toxicity in NSG mouse at 20 mg/kg, ip administered daily for 7 days. The settings on record: in vivo, time 7 day. Format: organism-based.
In another data set the test system is EBC-1. The data set can be described thus: Cytotoxicity against human EBC-1 cells assessed as reduction in cell viability preincubated with compound and pro-HGF for 24 hrs followed by JNJ-38877605 addition and measured after 48 hrs by CellTiter-Glo assay. Format: functional, cell-based. Conditions: time 72.0 hrs. Put shortly: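 EBC-1 cells pre-incubated 24 h with pro-HGF (100 ng/ml) with or without compound (1 µM), then given MET kinase inhibitor JNJ-38877605 (25 nM). Viability read by CellTiter-Glo after 48 h. Means±S.E.M., n=3; one-way ANOVA with Dunnett's test.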

Data set [5] has as its target T1, Suppressor of tumorigenicity 14 protein (Homo sapiens, UniProt Q9Y5Y6).
T1 sequence (Q9Y5Y6 whole entry): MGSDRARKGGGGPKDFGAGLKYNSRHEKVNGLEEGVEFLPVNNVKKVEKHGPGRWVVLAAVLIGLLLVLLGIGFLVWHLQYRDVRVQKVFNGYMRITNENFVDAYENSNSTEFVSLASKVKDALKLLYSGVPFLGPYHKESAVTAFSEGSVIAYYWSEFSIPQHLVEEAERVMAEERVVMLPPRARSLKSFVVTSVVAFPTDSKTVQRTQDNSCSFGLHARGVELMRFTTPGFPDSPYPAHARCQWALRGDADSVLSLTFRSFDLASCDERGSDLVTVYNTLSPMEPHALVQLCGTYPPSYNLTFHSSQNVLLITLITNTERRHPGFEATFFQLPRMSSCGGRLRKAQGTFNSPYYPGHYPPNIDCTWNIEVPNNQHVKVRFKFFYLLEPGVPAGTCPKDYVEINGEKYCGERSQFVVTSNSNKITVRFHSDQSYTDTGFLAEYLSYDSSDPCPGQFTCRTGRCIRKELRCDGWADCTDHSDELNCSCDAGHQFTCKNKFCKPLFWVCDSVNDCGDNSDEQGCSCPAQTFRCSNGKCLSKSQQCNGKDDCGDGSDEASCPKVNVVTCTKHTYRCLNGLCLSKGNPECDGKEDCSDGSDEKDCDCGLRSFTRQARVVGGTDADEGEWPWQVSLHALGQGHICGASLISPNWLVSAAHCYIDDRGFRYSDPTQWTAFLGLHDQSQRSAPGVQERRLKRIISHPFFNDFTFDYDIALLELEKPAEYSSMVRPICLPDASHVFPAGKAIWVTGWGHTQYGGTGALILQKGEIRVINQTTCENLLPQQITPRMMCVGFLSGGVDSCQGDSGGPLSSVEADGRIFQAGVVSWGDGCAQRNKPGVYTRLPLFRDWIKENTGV
The data set can be described thus: Inhibition of recombinant human N-terminal met-His6-tagged matriptase catalytic domain (Gly596 to Val855 residues) expressed in Escherichia coli using Boc-QAR-AMC as substrate preincubated for 30 mins followed by substrate addition by fluorescence based assay. In outline: (§1)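 Inhibitor in 11-point serial dilution (0-20 µM final, 2% DMSO) pre-incubated 30 min at room temperature with enzyme in TNC buffer (25 mM Tris, 150 mM NaCl, 5 mM CaCl2, 0.01% Triton X-100, pH 8). […] Hepsin activated beforehand 24 h at 37°C. Fluorescence ex 380/em 460 nm kinetic; four-parameter fit of velocities; mean of three experiments.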

Data set [6] concerns the target T2, Serine protease hepsin (Homo sapiens, UniProt P05981). The data set can be described thus: Inhibition of recombinant human C-terminal 10-His tagged hepsin (Arg45 to Leu417) expressed in mouse myeloma cells using Boc-QAR-AMC as substrate preincubated for 30 mins followed by substrate addition by fluorescence based assay. Format: single protein. Put shortly:
as §1

The nature of data set [7]: Stability in mouse plasma assessed as half life. Format: ADME, cell-free.
Data set [8] can be described thus: Stability in human plasma assessed as half life. Format: ADME, cell-free.
Data set [9] can be described thus: Plasma protein binding in mouse assessed as unbound fraction. Format: ADME, cell-free.
A short description of data set [10]: Half life in mouse plasma at 20 mg/kg, ip. Format: ADME, organism-based. Conditions: in vivo, 20 mg/kg.
Data set [11] is described as follows: Solubility of compound at pH 7.4. Format: physicochemical. Conditions: buffer.
The nature of data set [12]: Stability in human liver microsomes assessed as half life. Format: ADME, Microsome.
Data set [13] in a line: Stability in mouse liver microsomes assessed as half life. Format: ADME, Microsome.
Data set [14] has as its target T3, Suppressor of tumorigenicity 14 protein (Homo sapiens) (UniProt Q9Y5Y6).
T3 sequence (whole entry): T1 sequence (Q9Y5Y6 whole entry)
The data set can be described thus: Inhibition of recombinant human N-terminal met-His6-tagged matriptase catalytic domain (Gly596 to Val855 residues) expressed in Escherichia coli mediated pro-HGF activation preincubated for 30 mins followed by pro-HGF addition and measured after 1 hr by immunoblotting analysis. In outline: (§2)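 Recombinant pro-HGF (10 ng) incubated one hour with matriptase (1 nM), hepsin (10 nM) or HGFA (5 nM), with or without inhibitor. Processing detected by immunoblot with a polyclonal antibody recognizing pro-HGF and the HGF alpha and beta chains; active HGF served as positive control.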

Data set [15] has as its target T2, Serine protease hepsin. The data set can be described thus: Inhibition of recombinant human C-terminal 10-His tagged hepsin (Arg45 to Leu417) expressed in mouse myeloma cells mediated pro-HGF activation preincubated for 30 mins followed by pro-HGF addition and measured after 1 hr by immunoblotting analysis. Put shortly: as §2
In data set [16] the target is T4, Hepatocyte growth factor activator serine protease (Homo sapiens) (UniProt Q04756).
T4 sequence (whole entry): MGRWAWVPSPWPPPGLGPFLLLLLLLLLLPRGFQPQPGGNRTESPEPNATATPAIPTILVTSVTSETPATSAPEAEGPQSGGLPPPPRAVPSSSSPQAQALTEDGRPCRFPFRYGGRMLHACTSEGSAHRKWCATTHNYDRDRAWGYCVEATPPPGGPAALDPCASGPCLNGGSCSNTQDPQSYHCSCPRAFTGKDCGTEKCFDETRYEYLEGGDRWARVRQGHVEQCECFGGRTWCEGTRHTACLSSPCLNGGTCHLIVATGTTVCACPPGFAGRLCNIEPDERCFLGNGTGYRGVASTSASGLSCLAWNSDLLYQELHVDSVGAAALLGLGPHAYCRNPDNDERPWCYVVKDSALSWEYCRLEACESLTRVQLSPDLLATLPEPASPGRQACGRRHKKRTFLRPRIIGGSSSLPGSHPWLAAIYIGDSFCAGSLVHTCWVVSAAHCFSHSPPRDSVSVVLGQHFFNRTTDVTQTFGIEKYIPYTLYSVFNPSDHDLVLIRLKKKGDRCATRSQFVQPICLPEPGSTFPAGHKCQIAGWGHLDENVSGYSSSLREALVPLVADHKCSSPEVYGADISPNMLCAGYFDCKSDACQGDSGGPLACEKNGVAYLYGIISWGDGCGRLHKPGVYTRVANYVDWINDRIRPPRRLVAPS
The data set can be described thus: Inhibition of recombinant human HGFA serine protease domain mediated pro-HGF activation preincubated for 30 mins followed by pro-HGF addition and measured after 1 hr by immunoblotting analysis. Put shortly:
as §2

Data set [17] deals with HCC827. The data set can be described thus: Inhibition of pro-HGF stimulated wound healing in human HCC827 cells preincubated for 30 mins followed by pro-HGF stimulation and measured after 24 hrs by crystal violet staining based assay. Format: functional, cell-based. In outline:
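HCC827 monolayers grown to confluence, serum-starved overnight, then scratched. Cells were pre-incubated 30 min with inhibitor (10 µM) and stimulated with HGF or pro-HGF for 24 h. Wells stained with crystal violet to score closure. n=3; one-way ANOVA versus pro-HGF alone.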

Data set [18] deals with HCC827. The data set can be described thus: Cytotoxicity against human HCC827 cells assessed as reduction in cell viability at 0.1 to 1 uM after 72 hrs by crystal violet staining based assay. The settings on record: dose 0.1-1 µM.
The subject of data set [19] is HCC827. The data set can be described thus: Cytotoxicity against human HCC827 cells assessed as reduction in cell viability at 0.1 to 1 uM after 72 hrs in presence of pro-HGF by crystal violet staining based assay. The settings on record: dose 0.1-1 µM.

Converted amounts (≈) assume the structure as drawn. The source made the active and inactive calls. No cut-off for these calls is given here. A value given as a limit tells only on which side of the number the result lay.

T2 sequence (P05981 1-162 limits assumed): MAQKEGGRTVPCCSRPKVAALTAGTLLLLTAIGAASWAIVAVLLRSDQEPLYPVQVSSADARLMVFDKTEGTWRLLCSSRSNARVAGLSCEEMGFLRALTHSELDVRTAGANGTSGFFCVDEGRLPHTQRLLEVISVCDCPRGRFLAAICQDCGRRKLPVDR
T2 sequence (P05981 163-417 limits assumed): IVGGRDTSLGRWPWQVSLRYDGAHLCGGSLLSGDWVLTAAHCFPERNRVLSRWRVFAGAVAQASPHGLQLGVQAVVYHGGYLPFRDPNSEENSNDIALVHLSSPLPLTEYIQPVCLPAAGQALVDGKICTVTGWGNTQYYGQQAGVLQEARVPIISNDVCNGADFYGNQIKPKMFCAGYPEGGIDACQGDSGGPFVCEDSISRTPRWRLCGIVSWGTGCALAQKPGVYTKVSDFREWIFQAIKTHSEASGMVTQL

Consider `CC(=O)N[C@H]1CC(=O)NCCCC[C@@H](C(=O)N[C@@H](CCCNC(=N)N)C(=O)c2nc3ccccc3s2)NC(=O)[C@H](CC(C)C)NC1=O`, for which the result with NCI-H596, with EBC-1 and in the data set with HCC827 [19] was Active. Also, the Activity result in [1], in [2], in data set [3] and in [4] was “Non-Toxic” in each case. Also, the IC50 in [5] was found to be 2.2 nM; at Serine protease hepsin [6], 11 nM. Further, the t1/2 was 3.7 h in data set [7]; more than 4.82 h in data set [8]; 8.7 h in [10]; more than 2.42 h in data set [12]; more than 2.42 h in data set [13]. Moreover, the fraction unbound in data set [9] amounted to 0.286. The compound further registered a solubility in data set [11] of 11 µM (≈ 7.39 µg/mL). The inhibition result (in data set [14]; on Serine protease hepsin [15]; in the data set on HCC827 [17]) was “Active” throughout. Moreover, in data set [16], the inhibition result was “inactive”. Moreover, in the data set on HCC827 [18], the result was inactive.
